Results published in ChEMBL document CHEMBL4184225, “Discovery of selective 2,4-diaminoquinazoline toll-like receptor 7 (TLR 7) agonists” (Bioorg Med Chem Lett, 2018).

Experiments:
[1] = molecular target: T1, Toll-like receptor 7 (Homo sapiens) (UniProt Q9NYK1); test: Agonist activity at TLR7 in human PBMC assessed as suppression of HCV replicon replication in human HuH7 luc/neo cells harboring RNA encoding bicistronic expression construct comprising wild type HCV type 1b NS3-NS5B regions exposed to conditioned media from compound treated PBMCs by luciferase reporter gene assay; format: cell-based
T1 sequence (whole entry): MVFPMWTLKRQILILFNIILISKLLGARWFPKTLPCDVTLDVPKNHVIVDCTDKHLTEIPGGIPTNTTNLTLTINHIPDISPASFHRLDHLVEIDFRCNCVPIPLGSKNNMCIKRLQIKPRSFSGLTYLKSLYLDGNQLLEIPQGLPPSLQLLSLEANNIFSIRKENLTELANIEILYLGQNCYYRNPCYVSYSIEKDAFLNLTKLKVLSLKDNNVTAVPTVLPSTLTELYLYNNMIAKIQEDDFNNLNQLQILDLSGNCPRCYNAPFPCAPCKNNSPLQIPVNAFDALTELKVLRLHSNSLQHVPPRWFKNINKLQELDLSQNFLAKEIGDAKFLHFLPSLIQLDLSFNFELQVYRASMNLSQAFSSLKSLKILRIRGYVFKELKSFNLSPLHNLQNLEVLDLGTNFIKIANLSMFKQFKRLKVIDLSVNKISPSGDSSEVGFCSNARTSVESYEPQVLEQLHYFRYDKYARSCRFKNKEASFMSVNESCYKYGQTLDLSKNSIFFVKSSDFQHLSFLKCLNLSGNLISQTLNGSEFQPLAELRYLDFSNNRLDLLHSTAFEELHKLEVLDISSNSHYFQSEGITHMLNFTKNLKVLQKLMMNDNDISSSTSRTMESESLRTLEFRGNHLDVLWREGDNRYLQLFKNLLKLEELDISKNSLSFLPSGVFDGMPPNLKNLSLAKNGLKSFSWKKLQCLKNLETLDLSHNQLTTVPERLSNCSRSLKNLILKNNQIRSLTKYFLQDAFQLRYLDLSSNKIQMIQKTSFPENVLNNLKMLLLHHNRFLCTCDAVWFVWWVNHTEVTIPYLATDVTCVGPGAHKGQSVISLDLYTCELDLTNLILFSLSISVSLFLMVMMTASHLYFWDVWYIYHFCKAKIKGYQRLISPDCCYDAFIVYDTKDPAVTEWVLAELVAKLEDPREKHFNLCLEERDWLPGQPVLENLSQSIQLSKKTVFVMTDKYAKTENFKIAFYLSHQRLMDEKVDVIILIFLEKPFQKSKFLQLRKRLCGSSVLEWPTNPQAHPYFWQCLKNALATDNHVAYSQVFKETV
Procedure, shortened: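 PBMCs from buffy coats of at least two donors (Ficoll), in RPMI with 10% human AB serum, 2 x 10^5 cells/well, incubated overnight with compound. Supernatant transferred onto Huh7-luc/neo replicon cells plated the day before (2.2 x 10^3/well). Luciferase read after 24 h. EC50 is the concentration applied to PBMCs giving 50% luciferase reduction. Recombinant IFN-α2a standard.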

[2] = molecular target: T1, Toll-like receptor 7 (Homo sapiens); test: Agonist activity at human TLR7 expressed in HEK293 cells assessed as induction of receptor activation incubated for 6 hrs by NF-kappaB-luciferase reporter gene assay; format: cell-based
Procedure, shortened: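 HEK293 cells transiently transfected overnight with CMV-TLR7 (wild type or dLRR2 mutant) plus NFκB-luc plasmids. Seeded at 1.67 x 10^5 cells/mL onto compound in 4% DMSO (stock), 6 h at 37°C, 5% CO2, luciferase readout. Quadruplicate dose-response. LEC is the concentration giving an effect at least two-fold above assay SD. Values averaged over independent experiments where repeated.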

Toll-like receptor 8 = molecular target: T2, Toll-like receptor 8 (Homo sapiens, UniProt Q9NR97); test: Agonist activity at human TLR8 expressed in HEK293 cells assessed as induction of receptor activation incubated for 6 hrs by NF-kappaB-luciferase reporter gene assay; format: cell-based; conditions: hek293, 6 h
T2 sequence (Q9NR97 whole entry): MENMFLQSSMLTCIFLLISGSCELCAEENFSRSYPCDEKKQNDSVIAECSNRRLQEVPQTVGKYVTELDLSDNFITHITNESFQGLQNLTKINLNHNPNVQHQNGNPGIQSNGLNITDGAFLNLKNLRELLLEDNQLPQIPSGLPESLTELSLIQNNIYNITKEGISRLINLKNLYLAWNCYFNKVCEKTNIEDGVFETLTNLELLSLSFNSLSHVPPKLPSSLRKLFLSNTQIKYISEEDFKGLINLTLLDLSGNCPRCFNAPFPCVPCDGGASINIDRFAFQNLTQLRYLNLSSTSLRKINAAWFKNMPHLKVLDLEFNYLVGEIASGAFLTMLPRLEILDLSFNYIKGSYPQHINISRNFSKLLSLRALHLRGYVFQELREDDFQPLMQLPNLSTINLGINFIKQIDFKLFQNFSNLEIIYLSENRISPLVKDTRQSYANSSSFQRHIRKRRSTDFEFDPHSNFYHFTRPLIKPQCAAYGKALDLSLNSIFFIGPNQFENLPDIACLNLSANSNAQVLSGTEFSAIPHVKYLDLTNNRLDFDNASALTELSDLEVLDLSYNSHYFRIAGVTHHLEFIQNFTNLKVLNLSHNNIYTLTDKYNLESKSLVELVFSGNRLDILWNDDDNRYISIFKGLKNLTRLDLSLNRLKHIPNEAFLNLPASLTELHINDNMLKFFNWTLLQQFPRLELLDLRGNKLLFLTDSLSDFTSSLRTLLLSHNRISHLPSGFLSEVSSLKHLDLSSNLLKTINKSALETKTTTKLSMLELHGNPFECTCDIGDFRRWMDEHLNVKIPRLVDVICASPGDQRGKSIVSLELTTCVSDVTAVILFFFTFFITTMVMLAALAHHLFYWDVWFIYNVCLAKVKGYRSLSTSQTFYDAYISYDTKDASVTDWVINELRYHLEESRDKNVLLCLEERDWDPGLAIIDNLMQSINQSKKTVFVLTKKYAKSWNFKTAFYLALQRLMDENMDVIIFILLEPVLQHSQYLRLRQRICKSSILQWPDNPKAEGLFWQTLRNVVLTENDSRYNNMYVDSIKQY
Procedure, shortened: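 HEK293 cells transiently transfected overnight at 37°C with CMV-TLR8 plasmid (wild type or dLRR2 mutant) plus NFκB-luc reporter, then exposed to compound for 6 h at 37°C, 5% CO₂. Luciferase read-out. Quadruplicate dose-response. LEC is the concentration giving an effect at least two-fold above the assay SD, averaged over two or more independent experiments.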

[3] = Cytotoxic activity against HEK293 cells assessed as reduction in cell viability incubated for 6 hrs; format: cell-based; conditions: human
Procedure, shortened: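 HEK293 cells transfected with the CMV-TLR7 construct alone, treated with a compound dilution series for 6 h at 37°C, 5% CO₂. Viability read by ATP luminescence. Reported as CC50.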

[4] = Metabolic stability in human liver microsomes assessed as drug metabolism after 15 mins at 1 uM; format: ADME, microsome; conditions: read-out: Drug metabolism
Procedure, shortened: (§1)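 Compound at 1µM incubated with liver microsomes of the stated species. Percent of compound metabolized after 15 min.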

[5] = Metabolic stability in mouse liver microsomes assessed as drug metabolism after 15 mins at 1 uM; format: ADME, microsome; conditions: read-out: Drug metabolism; procedure, shortened: as §1

Structure (SMILES)	MEC [1]	MEC [2]	MEC (Toll-like receptor 8)	CC50 at 6 h [3]	metabolised at 0.25 h, 1 µM [4]	metabolised at 0.25 h, 1 µM [5]
CCCCNc1nc(N)nc2ccc(C(C)O)cc12 (stereo not given)	8.49 µM	12 µM	5.8 µM	> 18 µM		
CCCCNc1nc(N)nc2ccc(C#N)cc12	13.2 µM	> 25 µM	7.1 µM	> 18 µM		
CCCCNc1nc(N)nc2c(F)cccc12	0.07 µM	0.2 µM	0.3 µM	> 18 µM		
CCCCNc1nc(N)nc2cc(C(=O)N(C)C)ccc12	0.06 µM	0.1 µM	0.5 µM	> 18 µM		
CCCCNc1nc(N)nc2cc(C(N)=O)ccc12	0.15 µM	0.4 µM	2 µM	> 18 µM		
CCCC(C)Nc1nc(N)nc2ccccc12 (stereo not given)	0.1 µM	0.71 µM	0.17 µM	> 25 µM		
COCCCNc1nc(N)nc2ccccc12	0.04 µM	0.46 µM	0.01 µM	> 25 µM		
CCCCNc1nc(N)nc2ccc(C(C)=O)cc12	2.39 µM	6.1 µM	1.9 µM	> 18 µM		
CNc1nc(N)nc2ccccc12	8.88 µM	18.7 µM	6.87 µM	> 25 µM		
CCCCNc1nc(N)nc2cccc(CC3CCCC3)c12	0.09 µM	0.12 µM	> 25 µM	> 25 µM		
CCCCNc1nc(N)ncc1OCC	1.43 µM	4.7 µM	1.1 µM	> 25 µM		
CCCCNc1nc(N)nc2cc(F)c(F)cc12	0.26 µM	1.8 µM	0.1 µM	> 18 µM		
CCCNc1nc(N)nc2ccccc12	0.67 µM	1.07 µM	0.93 µM	> 25 µM		
CCCCNc1nc(N)nc2cccc(C(=O)N(C)C(C)C)c12	1.92 µM	5.62 µM	> 25 µM	> 25 µM		
CCCCNc1nc(N)nc2cc(OC)ccc12	0.15 µM	0.9 µM	0.3 µM	> 18 µM		
CCCCNc1nc(N)nc2cc(CO)ccc12	0.05 µM	0.1 µM	0.1 µM	> 18 µM		
CC(C)CCNc1nc(N)nc2ccccc12	1.5 µM	> 25 µM	2.11 µM	> 25 µM		

Structure (SMILES)	MEC [1]	MEC [2]	MEC (Toll-like receptor 8)	CC50 at 6 h [3]	metabolised at 0.25 h, 1 µM [4]	metabolised at 0.25 h, 1 µM [5]
CCCCNc1nc(N)nc2ccc(F)cc12	0.11 µM	0.3 µM	0.1 µM	> 18 µM		
CCCCNc1nc(N)nc2ccc(CCc3ccccn3)cc12	0.04 µM	0.1 µM	0.3 µM	> 18 µM		
CCCCNc1nc(N)nc2ccc(CCc3ccc(N(C)C)cc3)cc12	0.15 µM	0.2 µM	0.5 µM	> 18 µM		
CCCCNc1nc(N)nc2cccc(OC)c12	0.1 µM	0.4 µM	0.1 µM	> 25 µM	98%	100%
CCCCCNc1nc(N)nc2ccccc12	0.04 µM	0.06 µM	0.1 µM	> 25 µM		
CCCCNc1nc(N)nc2ccc(CO)cc12	0.14 µM	0.9 µM	0.2 µM	> 18 µM		
CCCCNc1nc(N)nc2cccc(Cl)c12	0.17 µM	1 µM		> 25 µM	99%	88%
CCCCNc1nc(N)nc2cccc(C(=O)N[C@@H](C)c3cccc(OC)c3)c12	0.5 µM	0.37 µM	> 25 µM	> 25 µM	97%	96%
CCCCNc1nc(N)nc2cc(OC)c(OC)cc12	2.05 µM	10 µM	1.1 µM	> 18 µM		
CCCCNc1nc(N)nc2cccc(CCc3ccccc3)c12	0.27 µM	0.13 µM	0.47 µM	> 25 µM	24%	97%
CCCCNc1nc(N)nc2cc(CN(C)C)ccc12	0.04 µM	0.2 µM	0.04 µM	> 18 µM		
CCCCNc1nc(N)nc2cccc(C)c12	0.32 µM	0.5 µM	0.3 µM	> 25 µM	96%	100%
CCCCNc1nc(N)nc2cccc(OCCOC)c12	0.12 µM	0.1 µM	0.2 µM	> 25 µM	59%	98%
CCCCNc1nc(N)nc2ccc(OC)cc12	2.44 µM	5.6 µM	1.8 µM	> 18 µM		
CCNc1nc(N)nc2ccccc12	2.27 µM	3.07 µM	0.77 µM	> 25 µM		
CCCCNc1nc(N)nc2cccc(C(=O)N[C@@H](C)c3ccccc3OC)c12	0.14 µM	0.28 µM	> 25 µM	> 25 µM	99%	99%
